In brackets after ≈: the same amount, converted by molar mass.

Type in all cases: functional, cell-based
Assay [1] relates to HCT-116. Put plainly: Growth inhibition of human HCT116 cells after 48 hrs by MTT assay. The conditions noted are these: HCT-116, 48 h. The procedure, abridged:
(§1)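 Cells seeded at 5000/well and left 24 h at 37 °C to attach. Samples in DMSO diluted into McCoy's 5A with 10% FBS, penicillin/streptomycin, amphotericin B and glutamine at 5, 10, 25, 37 and 50 µg/mL, 48 h, 37 °C. MTT 2.41 mmol/L for 3 h, formazan dissolved in DMSO, absorbance 595 nm. Reported as % cell growth, n = 8; IC50 by curve fitting.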

In assay [2] the test system is HT-29. Put plainly: Growth inhibition of human HT-29 cells after 48 hrs by MTT assay. To be noted: HT-29, 48 h. In short, it runs like this: as §1
For assay [3], the system named is BT-20. Kind of assay: Growth inhibition of human BT20 cells.
Assay [4] deals with HeLa. Put plainly: Growth inhibition of human HeLa cells.
In assay [5] the test system is FM3A. Put plainly: Growth inhibition of mouse FM3A cells.

Regarding `CCCC/C=C\CCCCCCCCCCCc1cc(O)cc(O)c1`, the IC50 was 20 µg/mL (≈ 57.8 µM) in assay [1] and 35.6 µg/mL (≈ 103 µM) in assay [2]. For `CCCCCCCCCCCCCCCCCCCc1cc(O)cc(O)c1`, in that order: 36.2 µg/mL (≈ 96.1 µM) and > 50 µg/mL. `CCCC/C=C\CCCCCCCCCCCCCc1cc(O)cc(O)c1`: the IC50 in assay [1] turned out to be 17.6 µg/mL (≈ 47.1 µM). For `CCCCCC/C=C\CCCCCCCCCCCc1cc(O)cc(O)c1`, the results for the half-maximal inhibitory concentration (IC50) in assay [1] and in assay [2] were 11.6 µg/mL (≈ 30.9 µM) and 30.4 µg/mL (≈ 81.2 µM), respectively. Regarding `CCCCC/C=C\C/C=C\CCCCCCCCCc1cc(O)cc(O)c1`, the results for the IC50 in assay [1] and in assay [2] were 27.1 µg/mL (≈ 72.6 µM) and 48.3 µg/mL (≈ 130 µM), respectively. For `CC/C=C\C/C=C\C/C=C\CCCCCCCCCc1cc(O)cc(O)c1`, in that order: 20 µg/mL (≈ 54.1 µM) and 39.5 µg/mL (≈ 107 µM).

As to `CCCCCCCCCCCCCCCCCCCCCc1cc(O)cc(O)c1`, the IC50 in assay [1] and in assay [2] was > 50 µg/mL throughout. Consider `CCCC/C=C\CCCCCCCCCCCCCCCc1cc(O)cc(O)c1`, for which the figures for the IC50 in assay [1] and in assay [2] were 22.3 µg/mL (≈ 55.3 µM) and 46.9 µg/mL (≈ 116 µM), respectively. The compound `CCCCCCCCCCCCCCCCCCCC(=O)Cc1cc(O)cc(O)c1` returned an IC50 in assay [1] of 16.6 µg/mL (≈ 39.7 µM). For `CCCCCCCCCCCCCCCCCCCCCCCc1cc(O)cc(O)c1`, the IC50 in assay [1] and in assay [2] was > 50 µg/mL throughout. Turning to `CCCCCCCCCCCCCCCCCCCCCC(=O)Cc1cc(O)cc(O)c1`, the IC50 in assay [1] is > 50 µg/mL.

Turning to `CCCCCCCCCCCCCCCCCCCCCCCCCc1cc(O)cc(O)c1`, the IC50 in assay [1] and in assay [2] was > 50 µg/mL throughout. In the case of `CCCCCCCCCCCCCCCCCc1cc(O)cc(O)c1`, the IC50 in assay [1] was determined as 18.9 µg/mL (≈ 54.3 µM); in assay [2], 31.1 µg/mL (≈ 89.4 µM). Regarding `CCCCCCCCCCCCCCCc1cc(O)cc(O)c1` [CARDOL], the IC50 in assay [3] is 6.25 µg/mL (≈ 19.5 µM); in assay [4] it was 4.02 µg/mL (≈ 12.5 µM); in assay [5] it was 2.8 µM.

(Values after ChEMBL document CHEMBL1795289, “5-alk(en)ylresorcinols as the major active components in wheat bran inhibit human colon cancer cell growth” (Bioorg Med Chem, 2011).)
